The target in test [1] is Pantothenate synthetase (Mycobacterium tuberculosis (strain ATCC 25618 / H37Rv)) (UniProt P9WIL5). The experiment in a line: Recombinant Mtb pantothenate synthetase (PanC) inhibitors, coupled enzyme, confirmatory (AID 375; call rule not given here;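 note: 0% = full reaction with vehicle and 100% = no enzyme background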). Conditions: coupled enzyme assay; at 10 µM, stronger effect = higher value.
Test [2] can be described thus: SK-BR-3 cell growth inhibitors, pilot screen, 24 h, human (AID 572).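 Note: compound exposure lasted between 18 and 24 h rather than exactly 24 h; 100% = carrier-treated control wells.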 Conditions: SK-BR-3 viability, CellTiter-Glo luminescence, at 10 µM, stronger effect = lower value.
Test [3] in a line: HUVEC growth inhibition – cell-based, human, primary screen (AID 575;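 active = viability at or below 30% in both replicate assays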;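 note: 100% = median of untreated cell wells with 0.1% DMSO on each plate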). The note with it: HUVEC proliferation, CellTiter-Glo luminescence, 72 h; at 10 µM; stronger effect = lower value. In a few lines:
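Test system: HUVEC primary cells. Quantity: 1250 endothelial cells in each well. Dosing: single-point 10 µM, DMSO 0.1% final. Incubation: 72 h treatment at 37 °C. Measured by: CTG luminescence. Control set: DMSO cell controls and MePR drug controls. Plate: collagen-coated 384-well format.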
A general note: Cellular ATP, detected with luciferase, serves as a proxy for viable cell number.

Test [4] is described as follows: growth inhibitors of H69AR lung tumor, primary screen, human, duplicate replicates (AID 580;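 active = viability at or under a set limit in both replicates, limit being median viability minus 3 SD, cut at about 48% in these data, passing the limit was not always enough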;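 note: 100% = mean luminescence of untreated wells and 0% = no signal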). The note with it: H69AR lung tumor cells viability, ATP luminescence, 72 h; at 10 µM; stronger effect = lower value.
A short description of test [5]: reversal of MRP1-mediated doxorubicin resistance, pilot screen, H69AR cells, doxorubicin co-treatment (AID 601;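 active = viability loss from added drug above about 55%, and viability with drug at most 40%, in both replicates, limit read from the data, passing the limit was not always enough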). Conditions: CellTiter-Glo, 72 h, at 10 µM; for differential viability (reversal): stronger effect = higher value.
The nature of test [6]: 384-well plate pilot, post-Golgi transport modulator project, inhibition of yeast transport mutant growth (AID 636; in the data active = inhibition above about 31%). Conditions: absorbance 615 nm, about 18 h, stronger effect = higher value.
The nature of test [7]: growth suppression of yeast trafficking mutant, preliminary HTS, modulators of trafficking downstream of Golgi apparatus project, 1536-format plate, OD 615 nm (AID 637; in the data active = inhibition above about 30%). The note with it: yeast transport mutant growth, absorbance 615 nm, 18 h; stronger effect = higher value.
The nature of test [8]: reducers of endogenous Her2 protein level, primary screen, SKBR3 breast tumor cells, AlphaScreen, ATP viability (AID 461;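 active = Her2 level under about 52% in both replicate screens, with viability over 70% of control, limit read from the data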;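 for Her2 level: lower value means less Her2 protein in the cells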;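 for viability: percent of carrier control wells set as 100% viability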). Conditions: 18-24 h, measured here: SKBR3 viability, ATP luminescence, at 10 µM.
Test [9] deals with Receptor tyrosine-protein kinase erbB-2 (Homo sapiens) (UniProt P04626). Described as above. Conditions: 18-24 h, at 10 µM, stronger effect = lower value.
Receptor tyrosine-protein kinase erbB-2 (Homo sapiens), sequence (P04626 whole entry, looked up): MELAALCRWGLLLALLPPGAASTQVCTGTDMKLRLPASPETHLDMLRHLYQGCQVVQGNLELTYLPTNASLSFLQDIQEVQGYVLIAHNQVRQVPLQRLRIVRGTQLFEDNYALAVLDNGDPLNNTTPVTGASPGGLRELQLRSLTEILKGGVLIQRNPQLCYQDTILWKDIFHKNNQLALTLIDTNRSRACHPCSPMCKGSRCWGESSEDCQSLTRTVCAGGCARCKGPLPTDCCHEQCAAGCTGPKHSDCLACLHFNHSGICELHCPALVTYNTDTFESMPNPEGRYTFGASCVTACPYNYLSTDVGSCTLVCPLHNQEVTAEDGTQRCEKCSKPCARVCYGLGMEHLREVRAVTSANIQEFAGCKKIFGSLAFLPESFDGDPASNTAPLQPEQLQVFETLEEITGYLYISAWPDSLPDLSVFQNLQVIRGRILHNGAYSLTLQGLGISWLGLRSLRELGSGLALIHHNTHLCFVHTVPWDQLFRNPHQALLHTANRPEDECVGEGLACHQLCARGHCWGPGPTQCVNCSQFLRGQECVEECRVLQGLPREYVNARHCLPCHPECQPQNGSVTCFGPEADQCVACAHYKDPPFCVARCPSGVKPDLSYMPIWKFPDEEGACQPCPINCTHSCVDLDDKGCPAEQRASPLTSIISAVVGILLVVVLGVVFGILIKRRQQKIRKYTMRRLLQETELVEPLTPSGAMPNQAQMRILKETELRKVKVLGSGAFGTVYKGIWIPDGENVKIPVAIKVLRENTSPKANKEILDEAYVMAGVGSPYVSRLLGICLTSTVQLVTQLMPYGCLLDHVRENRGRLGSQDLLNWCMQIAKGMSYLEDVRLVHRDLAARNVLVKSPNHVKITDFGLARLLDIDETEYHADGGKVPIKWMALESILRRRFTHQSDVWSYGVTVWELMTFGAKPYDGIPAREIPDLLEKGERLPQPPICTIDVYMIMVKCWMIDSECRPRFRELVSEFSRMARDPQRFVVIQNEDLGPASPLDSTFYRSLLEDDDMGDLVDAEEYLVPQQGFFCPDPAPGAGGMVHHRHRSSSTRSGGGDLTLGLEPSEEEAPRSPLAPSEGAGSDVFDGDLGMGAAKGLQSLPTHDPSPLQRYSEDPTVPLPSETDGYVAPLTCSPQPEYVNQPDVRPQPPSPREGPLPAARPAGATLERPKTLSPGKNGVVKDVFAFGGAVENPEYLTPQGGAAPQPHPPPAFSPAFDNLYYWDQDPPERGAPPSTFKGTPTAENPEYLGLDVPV
Where [10] appears, read: H69AR cells + 2 uM doxorubicin, measured here: viability with 2 uM doxorubicin, stronger effect = lower value.
Where [11] appears, read: H69AR cells, compound alone cytotoxicity.

The results in this text go back to PubChem BioAssay.

As usually defined, the inhibition is the relative decrease from the control value, in per cent. As usually defined, the viability is a read-out of living cells in per cent, often relative to untreated cells.

Structures are written as SMILES. Activity calls are given as the source filed them.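 Rule for the calls, unless noted: active = viability at or below 10% of carrier control in both of two separate runs; inconclusive = viability at or below 10% in only one of the two runs; inactive = the rest.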

Pantothenate synthetase (Mycobacterium tuberculosis (strain ATCC 25618 / H37Rv)), sequence (P9WIL5 whole entry, looked up): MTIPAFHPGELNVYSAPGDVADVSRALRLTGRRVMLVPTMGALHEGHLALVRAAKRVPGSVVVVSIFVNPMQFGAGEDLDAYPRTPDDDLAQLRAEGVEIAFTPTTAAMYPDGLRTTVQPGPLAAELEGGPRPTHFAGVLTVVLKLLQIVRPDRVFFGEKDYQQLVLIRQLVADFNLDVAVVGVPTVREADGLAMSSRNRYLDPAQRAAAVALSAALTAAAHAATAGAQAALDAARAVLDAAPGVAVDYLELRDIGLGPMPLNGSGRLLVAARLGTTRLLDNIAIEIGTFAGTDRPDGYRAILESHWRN

Consider `COc1ccc(Cc2nccc3cc(OC)c(OC)cc23)cc1OC`, for which the inhibition was 0% (inactive) in [1], 0.39% (inactive) in [6] and -2.5% (inactive) in test [7]. The viability was 88% (inactive) in [2]; 78.6% (inactive) in [3]; 81.7% (inactive) in test [4]; 82% in test [5] (setting [10]); 81.7% in test [5] (setting [11]). Moreover, the differential viability (reversal) in test [5] (H69AR cells + 2 uM doxorubicin) is -0.28% (inactive).

Turning to `Cc1cc(C)c(C(=O)CN2CCOCC2)c(C)c1`, the inhibition in test [1] was 2% (inactive); in test [6], -5.19% (inactive); in test [7], -0.33% (inactive). In addition, the viability in [8] is 105%; in test [2] it was 105% (inactive); in test [3] it was 83.7% (inactive); in test [4] it was 74% (inactive); in test [5] (setting [10]) it was 80.7%; in [5] (setting [11]) it was 74%. Besides, the Her2 level in [9] is 98.5% (inactive). The differential viability (reversal) in test [5] (H69AR cells + 2 uM doxorubicin) was -6.78% (inactive).

On to `NC(=O)OCCSc1nnc(-c2cccc(C(N)=S)c2)o1`, for which the inhibition in test [1] is 2% (inactive); in test [6], -6% (inactive); in test [7], 0.65% (inactive). Moreover, the viability in test [8] was 103%; in test [2] it was 103% (inactive); in test [3], 108% (inactive); in test [4], 105% (inactive); in test [5] (setting [10]) it was 91%; in test [5] (setting [11]), 105%. In [9], the Her2 level is 88% (inactive). Moreover, in test [5] (H69AR cells + 2 uM doxorubicin), the differential viability (reversal) was 13.7% (inactive).

Regarding `Cc1ccc(C)c(NC(=O)CSc2nnc([C@@H](N)Cc3c[nH]c4ccccc34)o2)c1`, the figures for the inhibition in [1], in [6] and in test [7] were 6% (inactive), -5.2% (inactive) and -4.13% (inactive), respectively. In addition, the viability is 101% in test [8]; 101% (inactive) in test [2]; 86.9% (inactive) in test [3]; 106% (inactive) in test [4]; 92.9% in test [5] (setting [10]); 106% in test [5] (setting [11]). Also, in [9], the Her2 level was 94.5% (inactive). In test [5] (H69AR cells + 2 uM doxorubicin), the differential viability (reversal) is 13.5% (inactive).

Consider `C=C1CC[C@@]2(O)[C@H]3Cc4ccc(O)c5c4[C@@]2(CCN3CC2CC2)[C@H]1O5`, for which the inhibition in test [1] is 0% (inactive); in [6] it was -1.43% (inactive); in test [7], 6.83% (inactive). Besides, the viability in test [2] is 101% (inactive); in test [3], 95.2% (inactive); in test [4], 110% (inactive); in test [5] (setting [10]), 95.5%; in test [5] (setting [11]), 110%. In addition, in [5] (H69AR cells + 2 uM doxorubicin), the differential viability (reversal) was 14.7% (inactive).

For `CC(C)CC12CN3CCN(CC(C3)/C1=N/O)C2`, the inhibition in [1] was 0% (inactive); in test [6], -5.54% (inactive); in test [7] it was -0.98% (inactive). The viability in test [8] is 107%; in [2], 107% (inactive); in [3], 108% (inactive); in [4], 96.4% (inactive); in test [5] (setting [10]), 87.8%; in test [5] (setting [11]), 96.4%. Moreover, the Her2 level in [9] is 101% (inactive). In addition, the differential viability (reversal) in test [5] (H69AR cells + 2 uM doxorubicin) is 8.57% (inactive).

Take `CCOc1ccc(-n2c(O)c(C=NCCN(CC)CC)c(=O)[nH]c2=O)cc1`: the inhibition in [1] was 0% (inactive); in test [6], 2.13% (inactive); in test [7], -8.06% (inactive). For the same molecule, the viability in test [8] is 87%; in [2], 87% (inactive); in [3], 100% (inactive); in test [4], 103% (inactive); in [5] (setting [10]), 103%; in test [5] (setting [11]), 103%. The Her2 level in [9] is 105% (inactive). Moreover, in test [5] (H69AR cells + 2 uM doxorubicin), the differential viability (reversal) is -0.4% (inactive).

Consider `COc1ccccc1N1CCN(Cc2c(F)cccc2F)CC1`, for which the inhibition was 1% (inactive) in [1], -1.69% (inactive) in test [6] and 0.98% (inactive) in [7]. Besides, the viability is 89% in [8]; 89% (inactive) in test [2]; 107% (inactive) in [3]; 94.2% (inactive) in test [4]; 96.8% in test [5] (setting [10]); 94.2% in test [5] (setting [11]). The Her2 level in test [9] is 88.5% (inactive). In [5] (H69AR cells + 2 uM doxorubicin), the differential viability (reversal) was -2.56% (inactive).

As for `COc1ccc(S(=O)(=O)NC(CC(=O)N2CCC3(CC2)OCCO3)c2ccco2)cc1` (centres undefined), the inhibition in test [1] is 0% (inactive); in test [6] it was -8.77% (inactive); in test [7], -0.48% (inactive). Moreover, the viability in [8] is 134%; in [2], 134% (inactive); in test [3], 101% (inactive); in test [4], 93.9% (inactive); in test [5] (setting [10]), 88%; in test [5] (setting [11]) it was 93.9%. Besides, the Her2 level in test [9] is 106% (inactive). Further, the differential viability (reversal) in [5] (H69AR cells + 2 uM doxorubicin) is 5.91% (inactive).

For the molecule `CC(CCc1ccccc1)NC(C)C(O)c1ccc(O)cc1` (centres undefined), the results for the inhibition in [1], in [6] and in test [7] were 4% (inactive), -0.26% (inactive) and -3% (inactive), respectively. In addition, the viability was 87% (inactive) in test [2]; 87.5% (inactive) in test [3]; 97.2% (inactive) in [4]; 95.5% in test [5] (setting [10]); 97.2% in [5] (setting [11]). Besides, the differential viability (reversal) in test [5] (H69AR cells + 2 uM doxorubicin) was 1.7% (inactive).

With `CCOc1ccc(Br)c(C2(O)CC(C)N(C)CC2C)c1` (centres undefined), the inhibition in [1] was 1% (inactive); in test [6], -6% (inactive); in [7], -1.48% (inactive). The viability in test [8] is 80.5%; in test [2] it was 80.5% (inactive); in test [3], 68.2% (inactive); in test [4], 96.7% (inactive); in [5] (setting [10]), 77.1%; in test [5] (setting [11]), 96.7%. For the same molecule, the Her2 level in [9] was 80.5% (inactive). For the same molecule, the differential viability (reversal) in test [5] (H69AR cells + 2 uM doxorubicin) was 19.5% (inactive).

On to `CCCNS(=O)(=O)c1ccc(OCC(=O)N2CCN(Cc3ccccc3)CC2)cc1`, for which the results for the inhibition in test [1], in [6] and in [7] were 0% (inactive), -5.07% (inactive) and 5.97% (inactive), respectively. For the same molecule, the viability in test [2] was 111% (inactive); in test [3], 86.6% (inactive); in test [4], 88.6% (inactive); in test [5] (setting [10]), 88.2%; in [5] (setting [11]), 88.6%. The differential viability (reversal) in [5] (H69AR cells + 2 uM doxorubicin) is 0.375% (inactive).

For `COc1ccc(CCNC(=O)c2c(N)n(CCN3CCOCC3)c3nc4ccccc4nc23)cc1`, the inhibition in test [1] was 0% (inactive); in test [6], 3.82% (inactive); in test [7], 1.82% (inactive). Besides, the viability was 104% in [8]; 104% (inactive) in test [2]; 19.3% (active) in test [4]; 39.8% in [5] (setting [10]); 19.3% in test [5] (setting [11]). Further, in test [9], the Her2 level was 87.5% (inactive). In [5] (H69AR cells + 2 uM doxorubicin), the differential viability (reversal) was -20.5% (inactive).

With `COc1ccc(CN2CCN(C(=O)Cc3ccccc3)CC2)c(OC)c1`, the inhibition in test [1] was 0% (inactive); in test [6], -6.08% (inactive); in [7], 1.59% (inactive). Besides, the viability in test [8] was 93%; in [2], 93% (inactive); in test [3] it was 89.9% (inactive); in [4] it was 97.3% (inactive); in test [5] (setting [10]) it was 87.4%; in test [5] (setting [11]), 97.3%. Besides, the Her2 level in test [9] was 90% (inactive). The differential viability (reversal) in [5] (H69AR cells + 2 uM doxorubicin) is 9.87% (inactive).

On to `CCC(=NCC1CCCO1)c1c(O)n(Cc2ccccc2)c(=O)[nH]c1=O` (centres undefined), for which the inhibition in test [1] is 0% (inactive); in test [6] it was -4.29% (inactive); in test [7], 1.48% (inactive). Further, the viability was 91% (inactive) in [2]; 107% (inactive) in [3]; 86.3% (inactive) in test [4]; 86.7% in test [5] (setting [10]); 86.3% in [5] (setting [11]). In addition, the differential viability (reversal) in [5] (H69AR cells + 2 uM doxorubicin) is -0.335% (inactive).
